# Measurements published in article PMC3577957 (Insect biochemistry and molecular biology, 2012).
# Marks after values point to notes of the source that are not given here.
# How the values were obtained:
# Hv-mEH1 [1] = target: T1, Hv-mEH1 (Chloridea virescens, UniProt L7R9X8); test: Fluorescent substrate assay, Hv-mEH1; assay type: biochemical, Heliothis virescens; conditions: 50 mM Tris-HCl, pH 8.0, 5 μM substrate (25 μM for CMNGC), 100 μM OTFP, 1% DMSO, 0.1 mg ml^−1 BSA, 30°C
# In short: (§1)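 Enzyme was microsomal fraction from High Five cells infected with recombinant baculovirus (MOI 0.5, 27°C, 65 h p.i.), solubilized with 0.5% Triton X-100, and taken as the 163,000 xg supernatant. Enzyme was preincubated 5 min with OTFP before α-cyanoester/carbonate epoxide substrate was added. Fluorescence (ex 330/em 465 nm) was read every 30 s for 10 min. Aldehyde product was quantified against a 6-methoxy-2-naphthaldehyde standard curve. No-OTFP controls measured ester hydrolysis. Quadruplicate wells, ≥3 plates.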
# MsJHEH [2] = target: T2, MsJHEH (Manduca sexta, UniProt Q25489); test: Fluorescent substrate assay, MsJHEH; assay type: biochemical; conditions: 50 mM Tris-HCl, pH 8.0, 5 μM substrate (25 μM for CMNGC), 100 μM OTFP, 1% DMSO, 0.1 mg ml^−1 BSA, 30°C
# T2 sequence (Q25489 1-462): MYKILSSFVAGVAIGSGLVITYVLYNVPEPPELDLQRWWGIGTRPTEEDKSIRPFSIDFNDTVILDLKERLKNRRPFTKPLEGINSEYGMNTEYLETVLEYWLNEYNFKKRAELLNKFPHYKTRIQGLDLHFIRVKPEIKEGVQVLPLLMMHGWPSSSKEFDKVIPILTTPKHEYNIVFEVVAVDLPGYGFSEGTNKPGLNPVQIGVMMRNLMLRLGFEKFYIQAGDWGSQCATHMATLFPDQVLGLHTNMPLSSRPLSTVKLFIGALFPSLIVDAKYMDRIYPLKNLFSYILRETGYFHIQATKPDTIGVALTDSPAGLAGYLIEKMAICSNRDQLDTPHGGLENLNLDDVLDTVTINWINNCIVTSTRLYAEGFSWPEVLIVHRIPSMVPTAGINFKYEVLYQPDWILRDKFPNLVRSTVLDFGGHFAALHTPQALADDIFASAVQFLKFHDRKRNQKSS
# In short: as §1
# [3] = target: T3, hmEH (human microsomal EH, EPHX1) (Homo sapiens, UniProt P07099); test: Fluorescent substrate assay, hmEH; assay type: biochemical; conditions: 50 mM Tris-HCl, pH 8.0, 5 μM substrate, 100 μM OTFP, 1% DMSO, 0.1 mg ml^−1 BSA, 30°C
# T3 sequence (P07099 1-455): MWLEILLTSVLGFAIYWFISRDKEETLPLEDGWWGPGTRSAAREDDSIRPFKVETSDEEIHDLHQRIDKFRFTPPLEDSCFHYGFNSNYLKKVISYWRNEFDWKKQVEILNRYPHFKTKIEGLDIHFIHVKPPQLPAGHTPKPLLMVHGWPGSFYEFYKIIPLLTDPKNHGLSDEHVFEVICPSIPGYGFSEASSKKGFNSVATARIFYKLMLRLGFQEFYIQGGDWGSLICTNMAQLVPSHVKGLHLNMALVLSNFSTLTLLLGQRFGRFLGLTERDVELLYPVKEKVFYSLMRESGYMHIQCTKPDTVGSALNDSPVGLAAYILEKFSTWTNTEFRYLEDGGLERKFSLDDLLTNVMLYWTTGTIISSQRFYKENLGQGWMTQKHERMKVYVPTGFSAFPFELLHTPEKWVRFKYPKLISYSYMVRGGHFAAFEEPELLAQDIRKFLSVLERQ
# Hv-mEH1 [4] = target: T1, Hv-mEH1; test: Partition assay with radiolabeled general epoxide substrates, Hv-mEH1; assay type: biochemical, Heliothis virescens; conditions: 100 mM sodium phosphate, pH 8.0, 50 μM substrate, 1% ethanol, 0.1 mg ml^−1 BSA, 30°C; corrected for background hydrolysis
# In short: (§2)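 Microsomal enzyme came from baculovirus-infected High Five cells (MOI 0.5, 65 h p.i., Triton X-100 extract, 163,000 xg supernatant). Partition assay used tritium-labeled cis-stilbene oxide, trans-stilbene oxide or t-DPPO. Enzyme amount was set so at most 15% of substrate was hydrolyzed. Assays were run in triplicate and repeated at least three times. Results are mean ± standard deviation.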
# MsJHEH [5] = target: T2, MsJHEH; test: Partition assay with radiolabeled general epoxide substrates, MsJHEH; assay type: biochemical; conditions: 100 mM sodium phosphate, pH 8.0, 50 μM substrate, 1% ethanol, 0.1 mg ml^−1 BSA, 30°C; corrected for background hydrolysis
# In short: as §2
# [6] = target: T3, hmEH (human microsomal EH, EPHX1); conditions: 25 μM CMNGC; ref Morisseau et al., 2011; cited from earlier work
# Hv-mEH1 [7] = target: T1, Hv-mEH1; test: JH III partition assay and kinetic constant determination, Hv-mEH1; assay type: biochemical, Heliothis virescens
# In short: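 Recombinant enzyme expressed in baculovirus-infected High Five cells (MOI 0.5, 27°C, harvested 65 h p.i.). Used the Triton X-100-solubilized microsomal supernatant. Tritiated JH III partition assay at eight concentrations (96 to 11,190 nM), with 1% ethanol and 0.1 mg ml−1 BSA. Ran 5 to 30 min with ≤15% hydrolysis, non-enzymatic background subtracted. KM/Vmax fitted by enzyme kinetics, triplicate, repeated three times.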
# MsJHEH [8] = target: T2, MsJHEH; conditions: cited from earlier work
# Bommo-JHEH = conditions: ref Zhang et al., 2005; cited from earlier work
Compound,Specific Activity Hv-mEH1 with fluorescent substrates (Hv-mEH1 [1]),Specific Activity MsJHEH with fluorescent substrates (MsJHEH [2]),Specific Activity hmEH with fluorescent substrates [3],Specific Activity Hv-mEH1 (Hv-mEH1 [4]),Specific Activity MsJHEH (MsJHEH [5]),also measured
"CCC[C@@H]1O[C@H]1CC(=O)OC(C#N)c1ccc2cc(OC)ccc2c1 (relative stereo) [MNHE, cyano(2-methoxynaphthalen-6-yl)methyl trans-2-(3-propyloxiran-2-yl)acetate]","1,180 ± 8 nmol min^−1 mg^−1",38 ± 3 nmol/min/mg,< 1.0 nmol/min/mg,–,–,–
"COc1ccc2cc(C(C#N)OC(=O)OC[C@@H]3O[C@H]3c3ccccc3)ccc2c1 (relative stereo) [MNPC, cyano(6-methoxy-naphthalen-2-yl)methyl trans-[(3-phenyloxiran-2-yl)methyl] carbonate]",816 ± 140 nmol/min/mg,29 ± 18 nmol/min/mg,< 1.0 nmol/min/mg,–,–,–
"COc1ccc2cc(C(C#N)OC(=O)C[C@@H]3O[C@H]3c3ccccc3)ccc2c1 (relative stereo) [MNPE, cyano(2-methoxynaphthalen-6-yl)methyl trans-(2-(3-phenyloxiran-2-yl))acetate]",138 ± 9 nmol/min/mg,8.9 ± 0.4 nmol/min/mg,< 1.0 nmol/min/mg,–,–,–
"CC[C@@H]1O[C@H]1COC(=O)OC(C#N)c1ccc2cc(OC)ccc2c1 (relative stereo) [MNPEC, cyano-(6-methoxy-naphthalen-2-yl)-methyl trans-((3-ethyl-oxiran-2-yl)methyl) carbonate]",122 ± 11 nmol/min/mg,0.8 ± 0.1 nmol/min/mg,< 1.0 nmol/min/mg,–,–,–
"c1ccc([C@@H]2O[C@H]2c2ccccc2)cc1 (relative stereo) [t-SO, trans-stilbene oxide]",–,–,–,0.3 ± 0.01 nmol/min/mg,2.1 ± 0.3 nmol/min/mg,–
"COc1ccc2cc(C(C#N)OC(=O)OCC3CO3)ccc2c1 (stereo not drawn) [CMNGC, cyano(6-methoxy-naphthalen-2-yl)methyl oxiran-2-ylmethyl carbonate]",0.03 ± 0.001 nmol/min/mg,3.3 ± 0.2 nmol/min/mg,–,–,–,Specific Activity hmEH with CMNGC [6]: 25 ± 2 ^b nmol min^−1 mg^−1
"COC(=O)/C=C(\C)CC/C=C(\C)CC[C@H]1OC1(C)C [JH III, juvenile hormone (JH) III]",–,–,–,–,–,"specificity constant (kcat/KM ratio) of Hv-mEH1 for JH III (Hv-mEH1 [7]): 630 M⁻¹ s⁻¹; Vmax of Hv-mEH1 for JH III (Hv-mEH1 [7]; 100 mM sodium phosphate, pH 8.0, 30°C, JH III diol formed): 1.7 ± 0.1 nmol/min/mg; kcat of Hv-mEH1 for JH III (Hv-mEH1 [7]; calculated using estimated molecular mass of 53.1 kDa): 0.002 s⁻¹; Vmax of MsJHEH for JH III (MsJHEH [8]; ref Severson et al., 2002): 59 nmol/min/mg; specificity constant of MsJHEH for JH III (MsJHEH [8]; ref Touhara and Prestwich, 1993): 290000 M⁻¹ s⁻¹; specificity constant of Bommo-JHEH for JH III (Bommo-JHEH): 77000 M⁻¹ s⁻¹"
"COc1ccc2cc(C(C#N)OC(=O)OCC3OC3(C)C)ccc2c1 (stereo not drawn) [MNiPC, cyano-(6-methoxy-naphthalen-2-yl)-methyl 3,3-dimethyl-oxiranylmethyl carbonate]",3.7 ± 1.1 nmol/min/mg,1.3 ± 0.5 nmol/min/mg,< 1.0 nmol/min/mg,–,–,–
"c1ccc([C@H]2O[C@H]2c2ccccc2)cc1 [c-SO, cis-stilbene oxide]",–,–,–,45.8 ± 7.0 nmol/min/mg,3.7 ± 0.5 nmol/min/mg,–
"c1ccc(CC2OC2c2ccccc2)cc1 (stereo not drawn) [t-DPPO, trans-diphenylpropene oxide]",–,–,–,0.1 ± 0.04 nmol/min/mg,18.3 ± 4.0 nmol/min/mg,–
